FLuc stim CS = firefly luciferase counter-screen for stimulation assays | AID 1027 | 200,000 tested, under 10 active | activation factor at 10 µM | P08659 | ATPlite luciferase biochemical, luminescence, 10 min; 0 = ATP-free wells, 1 = DMSO control;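 active means luciferase activation factor, scaled between plate controls, of at least 2 with compound at 10 µM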
Target sequence (P08659 whole entry, looked up): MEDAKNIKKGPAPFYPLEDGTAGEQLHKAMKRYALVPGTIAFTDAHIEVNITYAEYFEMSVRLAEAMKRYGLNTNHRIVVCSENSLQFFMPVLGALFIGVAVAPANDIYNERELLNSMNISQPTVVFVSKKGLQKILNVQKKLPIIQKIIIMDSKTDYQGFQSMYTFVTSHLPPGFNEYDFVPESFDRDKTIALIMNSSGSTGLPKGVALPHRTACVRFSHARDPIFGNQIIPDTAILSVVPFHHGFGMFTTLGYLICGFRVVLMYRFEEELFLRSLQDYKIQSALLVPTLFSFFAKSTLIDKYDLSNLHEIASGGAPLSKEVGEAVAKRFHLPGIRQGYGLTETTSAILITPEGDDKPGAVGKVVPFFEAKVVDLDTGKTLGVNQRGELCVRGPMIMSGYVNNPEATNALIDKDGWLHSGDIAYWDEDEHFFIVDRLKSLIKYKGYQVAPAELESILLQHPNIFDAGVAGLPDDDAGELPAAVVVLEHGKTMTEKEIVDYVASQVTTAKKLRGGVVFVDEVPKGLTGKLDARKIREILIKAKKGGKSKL
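assay system = Luciferase/luciferin detection reagent, cell-free biochemical luciferase assay | also added = ATP substrate | times = 10 min post-reagent at room temperature | measured by = luminescence from luciferase reaction | measure = luciferase activation, seen as luminescence increase over controls | benchmarks = low control with PBS replacing ATP, high control enzyme plus ATP without compound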
Platelet DG rel = platelet dense granule release activity | human platelet-rich plasma, SFLLRN dense granule ATP release, luminescence | inhibition, %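 (compounds screened at 7.5 µM in platelet-rich plasma)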 | 0.22% of 300,000 active | AID 1663;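 active means mean replicate score, as percent of positive control, at or above 50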
PPC-1+TRAIL kill = compounds killing PPC-1 cancer cells with TRAIL present (potentiator screen, no TRAIL-free arm). PPC-1 cells + TRAIL, ATPLite viability luminescence. 0.41% of 220,000 active. cell killing (% activity), % at 4 µM or 5 µM. AID 1443;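 active means cell killing above 50% in the first pass at 4 µM, then a duplicate retest at 5 µM averaging 50% or more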;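 further: plate controls were cells with TRAIL plus DMSO for no effect and medium-only wells lacking cells for full effect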
FLuc inhib CS = Photinus pyralis luciferase inhibition counter-screen | inhibition, % at 10 µM | ATPLite firefly luciferase biochemical luminescence, 10 min | P08659 | AID 1006 | 1.5% of 200,000 active;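 active means inhibition above about 50% when tested at 10 µM, limit read from the data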
C8 TRAIL sens = caspase-8 TRAIL sensitization; NB7+C8 cells + TRAIL, ATPlite viability luminescence; inhibition (viability loss, TRAIL sensitization), % at 10 µM; 1% of 360,000 active; AID 624354;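 active means compounds causing at least 50% loss of cell viability in the single-dose screen, relative to plate controls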
Active calls of the source: *; / = not tested or not shown. The list is not random: actives were taken first. Their share in the collection is about 1.6%.

SMILES | FLuc stim CS | Platelet DG rel | PPC-1+TRAIL kill | FLuc inhib CS | C8 TRAIL sens
O=C1C=C(Nc2ccc(O)cc2)C(=O)c2ccccc21 | / | 74.2* | 11.7 | / | 43.0
O=C(CCNC(=O)C1CCN(S(=O)(=O)c2ccccc2)CC1)NCc1ccncc1 | / | 8.1 | / | / | -2.2
O=C(c1cc(-c2ccccc2)on1)N(Cc1cccnc1)C(c1ccccn1)c1nc2ccccc2[nH]1 (stereo not drawn) | / | / | / | / | 2.5
Cc1ccc2nc(-c3cccc(Br)c3)c(Cc3ccccc3)n2c1 | / | / | / | / | -4.8
CCn1c(=O)cc(N2CCN(Cc3ccccc3)CC2)[nH]c1=O | / | 52.6* | / | / | 0.1
CCOC(=O)Cc1csc(NC(=S)NC(=O)c2ccc(C)cc2)n1 | 0.2 | -0.7 | 27.2 | 80.0* | 81.9*
O=C1NC[C@@H](CCCCN2CCN(CCc3ccccc3)C(=O)C2=O)N(CC2CCCCC2)C1=O | / | / | / | / | 11.0
Cc1ccc(OCCSc2nc3ccccc3n2CCC(=O)O)c(C(C)C)c1 | / | / | / | / | -4.1
O=C(Nc1ccccc1)c1cc(C2CCCCN2C(=O)c2cccs2)on1 (stereo not drawn) | / | / | / | / | 9.7
CC(C)(C)NC(=O)CSc1nc(-c2ccc(F)cc2)cs1 | 0.4 | -4.5 | 30.4 | 55.1* | 23.7
COC(=O)C1=CN(c2ccc(C(C)(C)C)cc2)C(N)=C(C#N)C1c1cccc([N+](=O)[O-])c1 (stereo not drawn) | / | / | / | / | 2.8
COc1ccc(CN2CCC[C@]3(N[C@H](c4ccc(C)cc4)[C@@H]4C(=O)N(Cc5ccccc5)C(=O)[C@@H]43)C2=O)cc1 | / | / | / | / | -10.8
Nc1ccc2c(c1)[nH]c(=O)c1cc(N)ccc12 | / | / | / | / | -7.7
Cc1occc1C(=O)Nc1cc(C(C)(C)C)on1 | 0.7 | 56.1* | 16.0 | 29.3 | 14.2
c1ccc(COc2ccc(OCCCN3CCCC3)cc2)cc1 | 0.4 | 7.2 | 49.2 | 58.5* | 19.9
Cc1cc(C)n2nc(C(=O)Nc3ccc4c(c3)OCO4)nc2n1 | 0.7 | 7.2 | 36.7 | 29.1 | 7.4
CC(C)(C)NC(=O)C1c2ccccc2OCC(=O)N1CCc1ccccc1 (stereo not drawn) | / | / | / | / | -5.9
CNc1cc(-c2cccc(OC)c2F)nc2ccnn12 | / | / | / | / | -0.5
COc1ccccc1NC(=O)c1ccc(C(=O)Nc2ccccc2OC)nc1 | / | -3.3 | / | / | 4.4
O=C(N/N=C/c1ccc[nH]1)c1ccc2c(c1)OCO2 | 0.3 | 8.5 | 22.3 | 73.4* | 2.4
CC1(C(=O)NS(=O)(=O)c2ccc(F)cc2F)CCN1C(=O)CC(c1ccccc1)c1ccccc1 (stereo not drawn) | / | / | / | / | 1.9
Cc1onc(-c2cccc(Cl)c2Cl)c1C(=O)O/N=C(\N)c1ccc([N+](=O)[O-])o1 | / | 1.3 | 10.3 | / | 4.1
CCc1nc2ccc(C(=O)NCCCN3CCCC3=O)cn2c1N(C)C(=O)Nc1ccccc1OC | / | / | / | / | -1.8
C=CCSc1nnc(NC(=O)c2ccc3c(c2)OCCO3)s1 | / | / | / | / | 31.0
Cc1cc(C)cc(NC(=O)/C(C#N)=C/c2cn(CC(=O)NCc3ccco3)c3ccccc23)c1 | 1 | -4.9 | 50.1* | -3.7 | 66.2*
SMILES | FLuc stim CS | Platelet DG rel | PPC-1+TRAIL kill | FLuc inhib CS | C8 TRAIL sens
Cc1onc(-c2ccccc2Cl)c1C(=O)O/N=C(\N)c1ccccc1 | / | 2.5 | / | / | 91.6*
S=C(N/N=C/c1ccc2ncccc2c1)Nc1ccccc1 | 0.5 | -5.0 | 8.9 | 54.9* | 2.2
Cc1ccc(C(=O)/C=C/Nc2cccc([N+](=O)[O-])c2)o1 | 0.4 | -1.4 | 3.8 | 62.5* | 20.7
Oc1ccc(O)cc1 | / | -0.9 | / | / | /
CC(C)(C)c1ccc(CC(=O)N2CCC2(C)C(=O)Nc2cccc3cccnc23)cc1 (stereo not drawn) | / | / | / | / | 5.7
Cc1cccn2c(=O)c3cc(C(=O)NCCC4=CCCCC4)n(C)c3nc12 | / | -1.6 | / | / | 15.9
CC(=O)Nc1cccc(N2C(=O)CC(Cc3ccccc3)C2=O)c1 (stereo not drawn) | 1 | 57.2* | 8.0 | -4.6 | -5.4
COc1ccc2nc(C)cc(Nc3ccc(N4CCN(C)CC4)cc3)c2c1 | / | -1.5 | / | / | 48.8*
CCOc1ccc(C(=O)Nc2cccc(C(=O)O)c2)cc1Cl | 0.2 | 5.8 | 25.6 | 79.1* | 48.8
Cc1ccc(C2=NN(C(=O)CCl)C(c3cccs3)C2)o1 (stereo not drawn) | 1 | 1.6 | -6.7 | -0.7 | 95.3*
O=C(NC1CC1)C1CCN(c2nc3ccccc3s2)CC1 | / | 5.1 | / | / | 14.3
Clc1ncccc1-c1nnn(-c2ccccc2)n1 | 0.3 | 4.8 | 41.9 | 70.5* | 34.5
COc1ccc(NC(=O)Nc2nc(C(N)CC(C)C)cs2)cc1 (stereo not drawn) | / | / | / | / | 7.0
Nc1c(-c2ccccc2)cnc2c(-c3ccccc3)cnn12 | / | -1.0 | / | / | 83.7*
Cc1cc(C(=O)CSc2nc3ccccc3[nH]2)c(C)n1CC1CCCO1 (stereo not drawn) | 0.5 | -1.9 | 7.1 | 47.6 | 76.3*
CS(=O)(=O)c1ccc2nc(NC(=O)c3ccccc3)sc2c1 | / | 33.1 | / | / | 36.6
COc1ncccc1-c1nnn(-c2ccccc2)n1 | 0.5 | 6.7 | 17.0 | 53.8* | 22.4
Cn1cnc([N+](=O)[O-])c1Sc1nc(N)nc2c1ncn2C1OC(CO)C(O)C1O (stereo not drawn) | / | / | / | / | 70.5*
O=C(Nc1ccc(O)cc1)c1ccc2c(c1)C(=O)N(Cc1ccccc1)C2=O | / | -1.2 | / | / | 63.4*
COc1ccc2nc(NC(=O)Nc3ccccc3OC)sc2c1 | / | 5.2 | / | / | 43.7
O=C(C[C@@H]1C/C=C/CC[C@H](Cc2ccc(F)cc2)C(=O)OC[C@@H](Cc2ccccc2)NC1=O)N[C@H](CO)Cc1ccccc1 | / | / | / | / | 76.8*
COC(=O)c1sc(NC(=S)NC(=O)c2ccccc2)nc1C | 0.4 | -3.9 | -1.8 | 63.1* | 48.8
CCOC(=O)C1(C)CCN1C(=O)c1ccc(C(=O)OC)cc1 (stereo not drawn) | / | / | / | / | 1.0
CCOc1ccc(C(=O)COC(=O)CC)cc1 | 0.4 | -3.4 | 10.2 | 56.0* | 9.5
CCc1ccc([C@H]2[C@@H]3C(=O)C[C@@H]4C(=O)N(c5ccccc5)C(=O)[C@@H]4[C@@H]3CN2S(=O)(=O)c2ccc(C)cc2)cc1 | / | / | / | / | 86.4*
SMILES | FLuc stim CS | Platelet DG rel | PPC-1+TRAIL kill | FLuc inhib CS | C8 TRAIL sens
Cc1cc2ncc(-c3cccs3)nc2cc1C | / | 29.0 | / | / | 69.1*
CCn1c(C)cc(/C=C2/SC(=S)N(CC(=O)O)C2=O)c1C | 0.2 | 13.8 | 22.7 | 80.1* | 27.8
COC(=O)Cc1ccc(NC(=S)N2CCN(c3ccc(OC)cc3)CC2)cc1 | 1 | 5.9 | 18.9 | -3.4 | -7.0
CCOC(=O)c1ccc(NC(=O)C(C)N2C(=O)c3ccccc3C2=O)cc1 (stereo not drawn) | 1.1 | -18.7 | 5.2 | -6.1 | -6.5
Cc1cc(C(=O)N2CCC(C)(C(=O)NS(=O)(=O)C3CC3)C2)n(C(C)(C)C)n1 (stereo not drawn) | / | / | / | / | 0.6
CC(C)(C)c1ccc(C(=O)Nc2ccccc2Cl)cc1 | 0.4 | -1.0 | 21.0 | 58.8* | 39.5
CC(C)(C)c1ccc(C(=O)Nc2cccc(-n3cnnn3)c2)cc1 | / | -24.0 | / | / | 71.1*
COC(=O)c1sc(NC(=S)NC(=O)c2ccccc2Cl)nc1C | 0.3 | -3.1 | 23.9 | 67.3* | 38.8
Cc1cccc(-c2nc(CN3CCN(C(=O)C4CCCO4)CC3)cs2)c1 (stereo not drawn) | / | 14.6 | / | / | 4.3
N/C(=N\OC(=O)c1ccc2ccccc2c1)c1ccc(Br)cc1 | 1 | -1.4 | 24.4 | -0.6 | -3.2

Compound activity from PubChem.
